Data set [1] in a line: folding enthalpy; higher = less favourable; fluorescence melt of hairpins on a sequencing array, two-state fit. The conditions noted are these: sodium 0.088 M. Put shortly: (§1)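 Two-state fits, bootstrapped, provided melting temperature and folding enthalpy from Cy3 fluorescence normalised to pre-quench Cy3 and to control constructs. Library hairpins with annealed Cy3 and quencher oligos were imaged on a sequenced MiSeq flow cell in 50 mM Na-HEPES pH 8.0, 25 mM NaCl, at 2.5 °C intervals up to 60 °C. Four replicates were combined with inverse-variance weighting. A 9.35 °C upward shift was applied to fitted temperatures to match UV melts.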

The nature of data set [2]: melting temperature; fluorescence melt of hairpins on a sequencing array, two-state fit, raised by 9.35 °C to match UV melts. The note with it: sodium 0.088 M. Put shortly:
as §1

Take GACTACGAAAGTATAGTC ((((((....)))..))): the folding enthalpy in data set [1] is -23.3 kcal/mol. Further, the Tm in data set [2] was 36.8 °C.

Consider GACTACGAAAGTATGGTC ((((((....)))..))), for which the folding enthalpy in data set [1] is -19.5 kcal/mol. For the same sequence, in data set [2], the Tm was 34.4 °C.

With GACTACGAAAGTATTGTC ((((((....)))..))), in data set [1], the folding enthalpy was -15.2 kcal/mol. Further, the Tm in data set [2] was 29.6 °C.

Regarding GACTACGGAAACGTAGTC (((((((....))))))), the folding enthalpy in data set [1] was -37.8 kcal/mol. Moreover, the Tm in data set [2] is 61.4 °C.

Regarding GACTATGGAAACATAGCC (.(((((....))))).), the folding enthalpy in data set [1] was -22.6 kcal/mol. The Tm in data set [2] was 35.7 °C.

As to GACTCACGAAAGTGGGTC (((.(((....))).))), in data set [1], the folding enthalpy was -41.1 kcal/mol. Further, the Tm in data set [2] came to 57.6 °C.

In the case of GACTCAGAAATGAGTC ((((((....)))))), the folding enthalpy in data set [1] was -35.9 kcal/mol. Moreover, in data set [2], the Tm was 54.5 °C.

For GACTCAGGAAACTGAATC ((.((((....)))).)), the folding enthalpy in data set [1] is -16.3 kcal/mol. Besides, the Tm in data set [2] was found to be 27.7 °C.

As to GACTCAGGAAACTGAGCC (.(((((....))))).), in data set [1], the folding enthalpy is -16.5 kcal/mol. The Tm in data set [2] is 43.6 °C.

In the case of GACTCCCGAAAGGGCGTC (((.(((....))).))), in data set [1], the folding enthalpy is -27.3 kcal/mol. Moreover, the Tm in data set [2] came out at 53.5 °C.

Consider GACTCCCGAAAGGGGTC (((.(((....)))))), for which the folding enthalpy in data set [1] was -24.9 kcal/mol. In data set [2], the Tm came to 50.8 °C.

Regarding GACTCCGAAAGGACAGTC ((((((....)))..))), in data set [1], the folding enthalpy was -19.2 kcal/mol. Further, the Tm in data set [2] is 37.9 °C.

As to GACTCCGAAAGGACGTC ((((((....))).))), in data set [1], the folding enthalpy is -30.8 kcal/mol. Further, in data set [2], the Tm came out at 49.9 °C.

In the case of GACTCCGGAAACGGAACC (..((((....))))..), the folding enthalpy in data set [1] is -8.88 kcal/mol. For the same sequence, the Tm in data set [2] amounted to 26.1 °C.

For the sequence GACTCCGGAAACGGGGTC (((.(((....))).))), the folding enthalpy in data set [1] is -38 kcal/mol. Besides, in data set [2], the Tm turned out to be 57.2 °C.

For the sequence GACTCGCGAAAGCGCGTC (((.(((....))).))), the folding enthalpy in data set [1] was -23.6 kcal/mol. Further, in data set [2], the Tm was 55.9 °C.

In the case of GACTCGGAAACGAGTC ((((((....)))))), in data set [1], the folding enthalpy was -32.8 kcal/mol. Further, the Tm in data set [2] amounted to 66.4 °C.

As to GACTCGGGAAACCGAGCC (.(((((....))))).), the folding enthalpy in data set [1] is -17 kcal/mol. Also, in data set [2], the Tm worked out at 47.8 °C.

For GACTCTGGAAACAGAGCC (.(((((....))))).), the folding enthalpy in data set [1] is -18.3 kcal/mol. In addition, in data set [2], the Tm was found to be 43 °C.

As for GACTCTGGAAACAGAGTC (((((((....))))))), in data set [1], the folding enthalpy is -34.3 kcal/mol. In data set [2], the Tm worked out at 63.9 °C.

With GACTGAGGAAACTTAGTC ((((.((....)).)))), the folding enthalpy in data set [1] was -26.3 kcal/mol. Moreover, the Tm in data set [2] worked out at 39.4 °C.

In the case of GACTGCGAAAGCAACGTC ((((((....)))..))), the folding enthalpy in data set [1] was -15.2 kcal/mol. In addition, in data set [2], the Tm was 38.8 °C.

Regarding GACTGCGAAAGCACTGTC ((((((....)))..))), the folding enthalpy in data set [1] is -12.8 kcal/mol. Also, the Tm in data set [2] amounted to 39.9 °C.

As to GACTGCGAAAGCATTGTC ((((((....)))..))), the folding enthalpy in data set [1] was -10.4 kcal/mol. Moreover, the Tm in data set [2] is 42 °C.

For GACTGGACGAAAGTCGTC (((..(((....)))))), in data set [1], the folding enthalpy is -12.4 kcal/mol. Besides, the Tm in data set [2] is 46.8 °C.

Regarding GACTGGGAAACCAGTC ((((((....)))))), the folding enthalpy in data set [1] is -35.1 kcal/mol. The Tm in data set [2] was 60.1 °C.

GACTGGGGAAACCCAGCC (.(((((....))))).): the folding enthalpy in data set [1] is -15.4 kcal/mol. For the same sequence, in data set [2], the Tm is 44.7 °C.

For GACTGGGGAAACCTAGTC ((((.((....)).)))), in data set [1], the folding enthalpy is -32.8 kcal/mol. The Tm in data set [2] is 47.8 °C.

With GACTGTACGAAAGTAGTC (((..(((....)))))), the folding enthalpy in data set [1] is -28.8 kcal/mol. Also, the Tm in data set [2] was determined as 36.9 °C.

On to GACTGTCCGAAAGGAGTC (((..(((....)))))), for which, in data set [1], the folding enthalpy was -14.6 kcal/mol. In addition, the Tm in data set [2] came out at 36.1 °C.

Source of the values: the array DNA melting data of Ke et al. (doi:10.1101/2024.01.08.574731).
